Experimental data reported in ChEMBL document CHEMBL3045034, “Diterpenes from Salvia broussonetii transformed roots and their insecticidal activity” (J Agric Food Chem, 2005).
Values after ≈ are worked out from the molar mass of the structure shown. Active and inactive are the calls of the source. The calls are words filed in the database; no cut-off is given here.

Experiments:
[1] = system: Leptinotarsa decemlineata; assay: Antifeedant activity against adult Leptinotarsa decemlineata in host plant assessed as feeding inhibition; type: functional, organism-based
Outline: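 Choice feeding assay with adult beetles. Percent feeding inhibition was calculated. Compounds giving over 50% inhibition went on to a dose-response test, and EC50 (dose for 50% feeding reduction, µg/cm2) was derived by linear regression of % inhibition on log dose.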

[2] = system: Leptinotarsa decemlineata; assay: Mortality in adult Leptinotarsa decemlineata in host plant measured after 72 hr; type: functional; parameters: concentration or dose not given beside the values
Outline: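 Test compounds in DMSO (10 µg/insect) were injected into the hemolymph of 20 adult beetles. Mortality was recorded for up to 3 days (72 h), analysed with contingency tables and corrected by Abbott's method.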

[3] = Cytotoxicity in mammalian Cricetulus griseus CHO (Chinese hamster ovary) cells measured after 48 hr by MTT assay; conditions: read-out: LD50
Spodoptera littoralis [4] = assay: Effect on weight gain in L6 larvae Spodoptera littoralis assessed as biomass compound injected orally relative to control; type: functional
Spodoptera littoralis [5] = assay: Antifeedant activity against L6 larvae Spodoptera littoralis compound injected orally relative to control; type: functional, organism-based
Spodoptera littoralis [6] = assay: Effect on ingestion in L6 larvae Spodoptera littoralis assessed as consumption compound injected orally relative to control; type: functional

SMILES | EC50 [1] [microg/cm2] | mortality [2] [%] | CC50 at 48 h [3] [µg/mL] | Activity (Spodoptera littoralis [4]) [%] | Activity (Spodoptera littoralis [5]) | Activity (Spodoptera littoralis [6]) [%]
CC(C)c1cc2c(c(O)c1O)[C@@]1(C)CCCC(C)(C)C1=C(O)C2=O [14-DEOXYCOLEON U] | 1.8 | 29 | > 100 | 99 | inactive | 107
COc1c(O)c2c(c(O)c1C(C)C)C(=O)C[C@H]1C(C)(C)CCC[C@]21C [INUROYLEANOL] | > 100 | 0 |  | 106 | inactive | 119
CC(C)c1cc2c(c(O)c1O)[C@@]1(C)CCCC(C)(C)[C@@H]1[C@@H](O)C2=O [6-ALPHA-HYDROXYDEMETHYL-CRYPTOJAPONOL] |  |  | > 100 |  | inactive | 
CC(C)c1cc2c(c(O)c1O)[C@@]1(C)CCCC(C)(C)[C@@H]1CC2=O [DEMETHYLCRYPTOJAPONOL] | > 100 | 43 | 36 (≈ 114 µM) | 105 | inactive | 103
CC(C)c1cc2c(c(O)c1O)C[C@@]13CCCC(C)(C)[C@@H]1C[C@@H]2O3 [BRUSSONOL] | > 100 | 7 | 50.6 (≈ 160 µM) |  |  | 
COc1c(C(C)C)cc2c(c1O)[C@@]1(C)CCCC(C)(C)[C@@H]1CC2 | 10.2 | 14 | > 100 | 102 | inactive | 91
